Bioassay records from PubChem BioAssay.
DTT redox prof = compounds producing H2O2 with reducing agent – biochemical, NIH compound library profiling, artefact control for MLSCN library redox annotation, primary screen; AID 878, 2007; hit rate 0.03% among 200,000; activation, % at 10 µM; DTT-dependent redox cycling H2O2, phenol red/HRP absorbance; 100% = 100 µM peroxide control, 0% = buffer;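 active = activation of at least 50% relative to the plate's high and low controls in the primary single-dose screen; inactive = activation below 50%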;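 also: compound incubated with DTT at 0.8 mM final as the reducing agent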
Autophagy mod = autophagy modulators in MEF cells, primary screen, imaging, high-content, MEF GFP-LC3. calls only at 10 µM (by protocol). hit rate 0.98% among 190,000. MEF GFP-LC3 puncta imaging; test concentration mostly 10 µM;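 active = percentage of spot-positive cells more than 3 SD above its plate mean, without a fluorescence outlier flag or 80% toxicity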;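 also: spot-positive cell cutoff set from DMSO-treated cells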
Dynein cargo inh = inhibitors of GR-EGFP nuclear translocation, primary screen, dynein cargo transport inhibitor project, imaging, high-content, 3617.4 mouse cells. hit rate 0.47% among 220,000. z-score, hits read low. test concentration mostly 20 µM; stimulated with dexamethasone, 1 µM; active compounds read low. AID 1381, 2008;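 active = plate z-score of nuclear minus cytoplasmic receptor signal below a set negative limit, without overly bright fluorescence or cell loss, cut at about -3.5 in these data, passing the limit was not always enough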;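 also: z-score of nuclear minus cytoplasmic ring GR-EGFP intensity difference per well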
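Buffer or medium: Induction medium lacking tetracycline, stripped serum | Also added: Dexamethasone agonist, 1.0 µM final, for 30 min | Timing: 48 h induction, 1 h compound, 30 min dex at 37 °C | Detection: Formaldehyde fixation, Hoechst nuclear stain, 10x automated fluorescence imaging | Measure: Nuclear versus cytoplasmic GR-EGFP signal, averaged per well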
KCC2 mod = KCC2 cotransporter modulators, thallium flux, primary screen, cell-based, HEK293 KCC2, FluoZin-2 fluorescence, MLSMR; Solute carrier family 12 member 5 (Homo sapiens), Q9H2X9; KCC2 cells, thallium flux FluoZin-2 fluorescence; B-score of Tl+ flux slope (higher = more flux/activation; lower = inhibition) at 10 µM; hit rate 2.2% among 190,000;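 active = thallium flux slope and its plate-corrected score both differing from the plate sample mean at a set confidence after two filtering rounds, in either direction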;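 also: slope of fluorescence scaled to starting intensity during 10 to 20 s after thallium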
ROMK mod = ROMK potassium channel modulators, primary screen, cell-based, thallium flux, MLSMR library; ATP-sensitive inward rectifier potassium channel 1 (Homo sapiens), P48048; Tet-inducible ROMK, thallium flux fluorescence; actives lie on both sides; B-score at 10 µM; hit rate 2% among 130,000;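 active = signal ratio slope over the read window, or its plate-corrected B-score, at least 3 SD from the plate mean, either direction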;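 also: B-score of the F/F0 ratio slope over 7 to 12 s after thallium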
* marks the source's active call; other numbers are inactive results; i = inactive; · = no result shown; + = active, no number. Compounds with a hit are over-represented: about 4.1% of the library has one in this group of screens.

SMILES | DTT redox prof | Autophagy mod | Dynein cargo inh | KCC2 mod | ROMK mod
CCN(CC)c1ccc(C=C(c2nnnn2-c2ccc(C)cc2)c2nnnn2-c2ccc(C)cc2)cc1 | 3 | + | 2 | -0.038 | ·
CC(Oc1ccc(Br)cc1)c1nc2c3ccccc3nc(=S)n2[nH]1 (stereo unspecified) | 0 | i | -0.86 | 26* | 2.9*
CCn1c(C(=O)Nc2ccsc2C(=O)OC)cc2sc(Cl)cc21 | -1 | + | 1.2 | -0.36 | ·
CCOC(=O)/C(C#N)=C\c1cn(C)c2ccccc12 | -2 | i | -0.0015 | -0.08 | -0.28
CCOC(=O)N1C=CC(C)=C[C@@H]2[C@@H](N3C(=O)c4ccccc4C3=O)C(=O)N21 | 0 | i | -1.1 | 1.8 | ·
COc1ccc(NC(=O)/C(C#N)=C\c2ccc(N3CCOCC3)o2)cc1 | 0 | i | -1.1 | i | ·
O=C(C1CCN(c2nnc(-n3cccc3)s2)CC1)N1CCN(Cc2ccc3c(c2)OCO3)CC1 | -1 | i | 0.25 | -0.033 | ·
COCCCN1C(=O)c2[nH]nc(-c3ccccc3O)c2C1c1cccc(Cl)c1 (stereo unspecified) | 2 | + | 0.047 | -1.1 | -0.92
Cn1c(O)c(N=Nc2nc(-c3ccccc3)cs2)c2ccccc21 | 0 | i | -1.2 | 52* | 2.8*
N=C1/C(=C/c2cccs2)C(=O)N=C2SN=C(SCc3ccccc3)N12 | 2 | i | 1.4 | 32* | ·
CC/C(=N\NC(C)=O)c1ccc(OC(F)F)cc1 | 1 | i | 0.69 | -0.36 | 0.61
Cc1cc(NC(=O)CSc2nc(-c3cccs3)cc(C(F)(F)F)n2)no1 | 1 | i | 1.4 | 0.24 | 1
COC(=O)N/N=C/c1cn(Cc2ccccc2Cl)c2ccccc12 | 1 | i | 0.034 | -0.56 | -1.1
CC(C)C(=O)N=C1SC2CS(=O)(=O)CC2N1Cc1ccccc1 (stereo unspecified) | 0 | i | 1 | 0.92 | -0.16
CC(C)NCC(O)COCc1ccc(Cl)cc1 (stereo unspecified) | 2 | i | -0.11 | 0.56 | ·
Clc1ccc(C2=CSC3=NCCN23)cc1Cl | 2 | + | -0.63 | 0.39 | ·
O=C(CSc1nnc2ccccn12)Nc1ccc(S(=O)(=O)N2CCOCC2)cc1 | 0 | i | -0.072 | 0.59 | ·
Cc1cccc(NC(=O)CN(C)S(=O)(=O)c2cnc[nH]2)c1 | 1 | i | -0.13 | -0.15 | ·
C=CCn1c(SCN2C(=O)c3ccccc3C2=O)nc2ccc(Cl)cc2c1=O | -1 | i | -0.84 | 42* | -1
Cc1cc(C(=O)NNC(=S)NCC(C)C)cs1 | 0 | i | 1 | 1.1 | ·
O=C(CSc1nnc(-c2cccs2)o1)N1CCc2ccccc21 | 0 | i | -0.1 | -0.93 | ·
CCCN(CCC)C(=O)Cn1c(=O)c2sccc2n2c(=S)sc(-c3ccccc3)c12 | -1 | + | -1.4 | -0.34 | ·
N#CC1=C(N)C(C#N)(C#N)[C@H](c2ccoc2)[C@H]2CN(Cc3ccccc3)CC=C12 | 3 | + | -8 | i | ·
Cc1nc(SC2CCOC2=O)c2c(C)c(C)sc2n1 (stereo unspecified) | 1 | i | 0.012 | 7.1* | ·
O=C(CSCc1ccccc1)N1CCN(Cc2ccc3c(c2)OCO3)CC1 | 0 | i | 0.34 | 0.018 | -2.9*
SMILES | DTT redox prof | Autophagy mod | Dynein cargo inh | KCC2 mod | ROMK mod
CCCCOC(=O)c1ccc(NC(=S)NC(=O)c2c(Cl)cnn2C)cc1 | 13 | i | 0.3 | 28* | ·
Cc1ccc2[nH]c(CN3CCC(CO)(CC4CCCCO4)CC3)c(C)c2c1 (stereo unspecified) | -1 | i | -0.058 | -0.52 | -0.72
O=C(C1CCC(CNS(=O)(=O)c2cccc3cccnc23)CC1)N1CCc2ccccc21 (stereo unspecified) | -1 | + | 0.32 | · | ·
COc1cccc(Nc2ncc(C#N)c(N)n2)c1 | · | · | 0.0082 | 0.32 | ·
CN(CC(O)COc1ccc(OCC(O)CN(C)C2CCCCC2)cc1)C1CCCCC1 (stereo unspecified) | 0 | + | -0.34 | · | 0.8
CCc1c(C)c(C#N)c2nc3ccccc3n2c1NCc1ccco1 | 0 | i | -0.58 | -3.8* | -1.1
COc1ccccc1NC(=O)N1CCC(c2nc3cc(C)c(C)cc3[nH]2)CC1 | 1 | + | -0.2 | -0.12 | ·
